High-throughput results deposited in PubChem BioAssay by Columbia University Molecular Screening Center.
INS promoter act: activators of insulin promoter-driven GFP, primary screen, imaging, TRM-6 cells (human fetal islet line), eGFP reporter, cell count; plate-scaled: unstimulated 0, stimulated control 100; activation, % at 2 µM; 0.81% of 130,000 active;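 active = activation at 2 µM above a set limit, confirmed on inspection of the cell images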;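 note: share of cells whose green reporter signal exceeds an intensity cutoff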
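Assay system: TRM-6 human fetal islet cells, insulin promoter–eGFP reporter; Also added: 0.75 µM tamoxifen as reporter inducer; Schedule: 15 h tamoxifen pre-treatment, 48 h compound treatment at 37 °C; Signal: fixed-cell fluorescence microscopy, eGFP plus Hoechst; Read-out: percent activation from GFP-positive cell fraction; Control set: stimulated and unstimulated wells.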
A number is an active result; . = inactive. The sample as a whole holds a higher share of hits than the screen did.

SMILES	INS promoter act
CCc1ccc2nc3sc(C(=O)O)cc3cc2c1	.
Cc1ccc(-n2c(C)cc(C)c(C#N)c2=O)cc1C	.
Cn1c(SCC(=O)N2CCCC2=O)nnc1-c1ccccc1F	.
CCc1ccc(N2CC(C(=O)Nc3nnc(CC)s3)CC2=O)cc1 (centres undefined)	.
CSc1nc2c(c(-c3ccccc3)c1C#N)CCC2	411.1
O=C1NC(=O)/C(=C\c2cn(Cc3ccccc3F)c3ccccc23)N1	.
CCOC(=O)c1sc2nc(C)[nH]c(=S)c2c1C	.
COc1cccc(C2=NOC(C(=O)Nc3ccccc3SC)C2)c1 (centres undefined)	.
COc1ccc2c(-c3ccccc3)cc(SCC(=O)NC(N)=O)nc2c1	.
CC(=O)c1ccc(Oc2nc(-c3cccnc3)nc3ccccc23)cc1	.
COc1cc(NC(=O)CN(C)C2CCCCC2)c(C)cc1[N+](=O)[O-]	.
COC(CN1C(=O)C(O)=C(C(C)=O)C1c1ccccn1)OC (centres undefined)	.
Cc1ccc(Nc2ncnc3ccccc23)cc1	421.4
O=C(Cn1c(=O)sc2ccccc21)Nc1ccc(O)cc1	.
c1ccc(-c2csc3ncnc(N4CCc5ccccc5C4)c23)cc1	.
CN(C)S(=O)(=O)c1cc(NC(=O)[C@H](Cc2ccccc2)N2C(=O)c3ccccc3C2=O)ccc1Cl	414.3
Cn1cccc1/C=C(/C#N)c1ccc(F)cc1	438
O=C(Nc1ccccc1C(=O)NCC1CCCO1)c1ccc(Cl)cc1Cl (centres undefined)	.
CCc1cc2c(=O)c(-c3cnn(-c4ccccc4)c3)c(C(F)(F)F)oc2c(CN(C)C)c1O	.
Cn1ncc(Br)c1C(=O)OCC(=O)Nc1nc(-c2ccccc2)cs1	.
N#CCCn1nc(-c2ccccc2)cc1-n1c(C(F)(F)F)nc2ccccc21	.
Cn1c(N)c(S(=O)(=O)N2CCN(c3ccccc3)CC2)c(=O)n(C)c1=O	.
O=C(Nc1cc2c(cc1Cl)OCCCO2)c1ccc(F)cc1	.
CCC(C)(C)NC(=O)C(c1ccco1)N(C(=O)Cn1nnc2ccccc21)c1ccc2c(c1)OCO2 (centres undefined)	83
O=C(NCc1ccccn1)c1c(Cl)cccc1Cl	.
SMILES	INS promoter act
O=C(CN1C(=O)NC2(CCCCCC2)C1=O)Nc1ccc2c(c1)CCC2	.
Cn1nc(C(=O)Nc2ccc(S(=O)(=O)N3CCCCC3)cc2)ccc1=O	.
O=C(COC(=O)c1ncc(Cl)c(Cl)c1Cl)c1ccc(Cl)s1	.
Cc1noc(NS(=O)(=O)c2ccc(NC(=O)CCN3C(=O)c4ccccc4C3=O)cc2)c1C	.
CN(Cc1ccccc1)S(=O)(=O)c1ccc(Cl)c(C(=O)NCc2ccc3c(c2)OCO3)c1	.
COc1cc(NS(=O)(=O)c2ccc(Cl)cc2)c(C(=O)O)cc1OC	.
CCN(CC)C(=O)c1sc2c(c1C)c(=O)n(-c1ccc(C)c(C)c1)c(=O)n2CC(=O)NCC1CCCO1 (centres undefined)	.
CCC(C)(C)NC(=O)CN(Cc1cccs1)C(=O)CCC(=O)Nc1nccs1	.
COc1ccc(-c2nc(CN(CC3CCC(=O)N3)C(C)C)c(C)o2)c(C)c1C (centres undefined)	.
CCn1c(SCC(=O)Nc2cc(C)on2)nnc1-c1cccs1	.
CCN(CC(=O)N1CCc2ccccc2C1)S(=O)(=O)c1ccc2ccccc2c1	.
Cn1nc(C(=O)NCc2ccccn2)c2ccccc2c1=O	.
OC(CN1CCN(c2ccccc2)CC1)Cn1c2ccccc2c2ccccc21 (centres undefined)	.
N#CC1=C(N)Oc2n[nH]c(-c3cccs3)c2C1C1CCCCC1 (centres undefined)	110.0
COC(=O)c1cn(-c2ccccc2)c(C)c1C(=O)OC	592
OC(CSc1ccc(F)cc1)CN1CCN(c2ccccc2)CC1 (centres undefined)	118
COC(=O)c1ccccc1NC(=S)N(Cc1ccc2c(c1)OCO2)Cc1cc2ccc(OC)cc2[nH]c1=O	.
CCCCn1c2ccc(F)cc2c2nnc(NN)nc21	.
O=C(O)CCc1ccc(-c2cccs2)n1CC(=O)Nc1ccccc1C(F)(F)F	.
CC(=O)N1C2CCCCC2S[C@H]2CCCCC21 (some centres undefined)	200
CCc1noc(C)c1C(=O)Nc1nc(-c2ccc(Cl)cc2Cl)cs1	.
Cc1ccc(CSCC(=O)Nc2ccc3c(c2)OCO3)cc1	.
Cc1cc(C)nc(NCCO)n1	.
CCN(Cc1ccccc1)C(=O)C1CCN(CC2CC=CCC2)CC1 (centres undefined)	.
COCC(C)NC(=O)C1CC(c2cccc(Br)c2)=NO1 (centres undefined)	.
SMILES	INS promoter act
NNC(=O)c1cnn(Cc2ccccc2)c1N	.
COc1cccc(C(=O)Nc2cccc(C(=O)NCC(C)C)c2)c1	.
CC(C)CCN1CCN(Cc2cccc3cccnc23)CC1CCO (centres undefined)	.
CC(=O)Nc1ccnc(-c2cccnc2)n1	187
COc1cc2c3nnc(-c4ccc(F)cc4)c-3cn(Cc3ccccc3F)c2cc1OC	800
Cc1c2ccccc2nc2c(F)c(NCCO)c(F)c(F)c12	.
CC(=O)Nc1cccc(OCC(O)Cn2cnc3ccccc32)c1 (centres undefined)	.
CC(C)(C)NC(=O)CN(C(=O)CS(=O)CC(=O)Nc1ccc(F)cc1)c1ccc2c(c1)OCCO2 (centres undefined)	.
O=C(CN1C(=O)/C(=C/c2cccc(Br)c2)SC1=S)N1CCCC1	.
Cc1ccc(-c2nc(N/N=C/c3cccc([N+](=O)[O-])c3)c3ccccc3n2)cc1	.
Cc1cc(=O)oc2cc(OCC(=O)N3CCN(C(=O)c4ccco4)CC3)ccc12	.
COc1ccc2c(C)cc(SCC#N)nc2c1	167
COc1ccccc1Oc1nc([N+](=O)[O-])nn1CC(N)=O	.
CN(C(=S)Nc1ccccc1F)C1(c2ccccc2Cl)CCCCC1=O (centres undefined)	.
CCCCC(Nc1ncnc2ccccc12)C(=O)O (centres undefined)	.
Cc1cccc(C(=O)n2cnnc2N)c1	.
CCC(=O)Nc1ccc(C(=O)N/N=C/c2cc(Br)c(OC)cc2OC)cc1	.
CCN(CC)c1ccc(NC(=O)c2ccc3c(c2)c(C)c(C)n3C)cc1	.
COc1cc(C(=O)Oc2cc(C)cc(C)c2)cc(OC)c1OC	607.1
Cc1cc(C)cc(OCC(=O)Nc2ccc3c(c2)C(=O)c2ccccc2C3=O)c1	.
CN(C)C(=S)SCC(=O)Nc1ccc(Cl)cc1Cl	.
O=C(O)/C=C/C(=O)c1ccc2c(c1)NC(=O)CO2	.
CO[C@@H]1O[C@@H]2COC(c3ccccc3)O[C@@H]2[C@@H](OC)[C@@H]1O (some centres undefined)	.
Cc1ccc(N(C(=O)Cn2nnc3ccccc32)C(C(=O)NCc2ccco2)c2ccc(C)o2)cc1 (centres undefined)	.
Cc1ccc(-c2cc(C(=O)NCC3CCCO3)no2)cc1 (centres undefined)	.
SMILES	INS promoter act
COc1ccc(-c2nnc(SCCC(=O)O)n2-c2ccccc2)cc1	486
CC(C)c1ccc(-c2c(C#N)c(N)nc3c2CCCCC3)cc1	.
COc1ccc(/C=C/C2=NN(Cc3ccccc3)C(=O)CC2)cc1	387.8
CS(=O)(=O)N(CC(=O)Nc1ccc(CC#N)cc1)c1ccc(C23CC4CC(CC(C4)C2)C3)cc1	.
Cc1cc(N)nc2nc(C(F)(F)F)nn12	800
CCOC(=O)C(=O)c1csc(NC(=O)CCSc2ccc(C)cc2)n1	.
CCC(CC)N=C1NS(=O)(=O)c2cc([N+](=O)[O-])ccc21	.
Cc1c(C(=O)OC(C)C)sc(NC(=O)C2CCCO2)c1C(=O)OC(C)C (centres undefined)	.
